T cruzi inh – T. cruzi replication inhibition | T. cruzi beta-gal in NIH3T3, luminescence, 90 h | inhibition, % (no concentration beside the values) | 300,000 tested, 1.4% active | AID 1885;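 active means mean inhibition across valid replicates above about 55%, limit read from the data; inconclusive means mean below that limit but half or more replicates reach it; inactive means mean below it, under half of replicates reach it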;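 further: signal also drops with host cell toxicity which is not excluded here; 0% = plate median of DMSO wells and 100% = zero luminescence signal; higher percent means less beta-gal luminescence so fewer parasites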
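Read-out: Parasite load inhibition, % | Test system: Mouse NIH/3T3 fibroblasts infected with β-gal-expressing T. cruzi Tulahuen C4 | Amount: 5,000 cells/well | Medium: DMEM, 2% fetal bovine serum | Signal: GalScreen β-gal luminescence, detergent lysis, 60 min | Timing: 3 h attach, ≥90 h co-culture | Also added: Tulahuen C4 trypomastigotes, 5000/well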
pCIP destab – p/CIP protein destabilization; 290,000 tested, 0.01% active; F442A p/CIP-EGFP cells, EGFP fluorescence, 16 h; AID 1984; decrease of EGFP signal, % at 10 µM; Q05BA5;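 active means EGFP signal decrease of at least 30% at 10 µM or well 3 SD below plate mean, unless failing retest; inactive means the rest, including hits failing retest or dose response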
PP1 inh – PP1-alpha (human) inhibition in PP5 counter-screen; inhibition, % at 6.7 µM; P62136; purified PP1alpha, OMFP fluorescence; AID 2235; 320,000 tested, 0.9% active;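 active means inhibition above the mean inhibition of all tested compounds plus 3 SD, computed separately for each screening campaign, cut at about 15% in these data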
Target sequence (P62136 whole entry, looked up): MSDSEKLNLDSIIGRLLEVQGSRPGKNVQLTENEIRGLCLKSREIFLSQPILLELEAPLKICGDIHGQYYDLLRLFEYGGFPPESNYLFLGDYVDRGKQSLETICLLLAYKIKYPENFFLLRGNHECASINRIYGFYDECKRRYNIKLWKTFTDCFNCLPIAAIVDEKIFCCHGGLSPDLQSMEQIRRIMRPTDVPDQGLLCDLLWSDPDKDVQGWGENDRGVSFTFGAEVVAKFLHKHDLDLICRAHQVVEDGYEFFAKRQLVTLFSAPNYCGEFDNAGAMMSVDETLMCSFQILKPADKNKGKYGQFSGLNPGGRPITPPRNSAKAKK
AI-2 QS modul – modulates the Vibrio harveyi AI-2 quorum sensing system; 300,000 tested, 0.4% active; AID 2094; activity change, % at 7.5 µM; Vibrio harveyi JMH597 AI-2 luminescence/OD600 ratio, 9 h; active compounds read low; strain lacks LuxN and CqsS sensors; 0 = neutral-control median; in the data active means activity change below about -75%, passing the limit was not always enough; inconclusive means no clear call, values can overlap the other calls;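 further: luminescence divided by OD600 gain over 9 h not by final OD600 alone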
UBC13 inh – blocks human UBC13 polyubiquitin chain formation. TR-FRET. inhibition, % at 20 µM. 330,000 tested, 0.47% active. AID 485273; in the data active means inhibition above about 45%, passing the limit was not always enough; inconclusive means no clear call, values can overlap the other calls
Target sequence (P61088 whole entry, looked up): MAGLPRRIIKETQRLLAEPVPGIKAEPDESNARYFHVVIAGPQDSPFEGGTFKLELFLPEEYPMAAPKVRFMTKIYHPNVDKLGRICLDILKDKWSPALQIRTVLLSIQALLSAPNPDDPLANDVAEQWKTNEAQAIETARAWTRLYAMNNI
JMH597 growth rt – retest: inhibitors of Vibrio harveyi JMH597 growth | shares compounds with AI-2 QS modul | OD600 absorbance, 9 h; lacks LuxN and CqsS sensors | growth inhibition, % at 7.5 µM | 750 tested, 1% active;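 active means every replicate shows growth inhibition above 50%; inconclusive means at least half, but not all, replicates pass that cutoff; inactive means fewer than half of replicates pass it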
BB721 lum counter – retest counter-screen: lowers luminescence of constitutive-QS Vibrio harveyi BB721; shares compounds with AI-2 QS modul; 9 h; inhibition, % at 7.5 µM; 750 tested, 95% active; AID 2727;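 active means inhibition above about 80% in every replicate, not just on average, limit read from the data; inconclusive means at least half of replicates past the limit, but not all; inactive means fewer than half of replicates past the limit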
BB721 growth rt – retest: blocks Vibrio harveyi BB721 growth; growth inhibition, % at 7.5 µM; OD600 absorbance, 9 h; shares compounds with AI-2 QS modul; 750 tested, 3% active;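 active means every replicate shows growth inhibition above 50%; inconclusive means at least half but not all replicates above 50% inhibition; inactive means under half of replicates above 50% inhibition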
AI-2 QS JMH597 – Vibrio harveyi AI-2 signaling luminescence modulation – JMH597 strain, confirmation; AID 2736; inhibition, % at 7.5 µM; shares compounds with AI-2 QS modul; 750 tested, 97% active; Vibrio harveyi JMH597 AI-2 quorum sensing luminescence, 9 h; luxN and CqsS knockout, AI-2 only;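 active means every replicate shows more than 75% inhibition of signal versus neutral control wells; inconclusive means half to three quarters of replicates exceed 75% inhibition; inactive means fewer than half of replicates exceed 75% inhibition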
The depositor's hits bear a star; ? = inconclusive; nt = no result given. Shown are actives, neighbours in structure and some others; about 2.8% of the full set was active somewhere.

SMILES	T cruzi inh	pCIP destab	PP1 inh	AI-2 QS modul	UBC13 inh	JMH597 growth rt	BB721 lum counter	BB721 growth rt	AI-2 QS JMH597
CCCCOc1ccc(N(CC(=O)NC2CCCCC2)C(=O)CCC(=O)Nc2ccccn2)cc1	11	-2	-1	-6	3	nt	nt	nt	nt
COc1ccc([N+](=O)[O-])cc1NC(=O)COC(=O)C1CC1	56*	6	1	27	14	nt	nt	nt	nt
CC(OC(=O)CC1CCCCC1)C(=O)Nc1ccc(S(N)(=O)=O)cc1 (stereo unspecified)	-14	nt	0	8	4	nt	nt	nt	nt
CC(=O)Nc1ccc(C(=O)OCc2ccc(Br)cc2)cc1	15	-2	0	-89*	-5	10	96*	?	95*
Cc1ccc(COC(=O)c2ccc3ccccc3n2)cc1	-12	-25	2	-91*	9	9	98*	-12	99*
C(=C\c1ccccc1)/CSc1nnc(-c2cccnc2)o1	6	-10	-4	-89*	-1	19	95*	-1	98*
CCOc1ccc(NS(=O)(=O)c2cc(C(=O)N3CCC3)ccc2Cl)cc1	7	nt	-2	nt	5	nt	nt	nt	nt
Cc1ccc(-c2nnc(Cc3ccc([N+](=O)[O-])cc3)o2)cc1	20	-2	5	-22	2	nt	nt	nt	nt
O=C(/C=C/c1ccccc1)NCc1ccc2c(c1)OCO2	-1	-3	-3	-94*	11	-2	98*	2	98*
C[C@H](CO)N1C[C@H](C)[C@@H](CN(C)Cc2ccncc2)Oc2c(NS(=O)(=O)c3ccccc3)cccc2C1=O	nt	nt	nt	nt	4	nt	nt	nt	nt
Cc1ccc2nc(NS(=O)(=O)c3cn(C)nc3C)sc2c1	-14	-8	2	3	-4	nt	nt	nt	nt
CS(=O)(=O)N(CC(=O)NCCSCc1c(F)cccc1Cl)c1cccc([N+](=O)[O-])c1	-6	3	-1	8	7	nt	nt	nt	nt
Cc1ccc(NC(=O)/C(=C\c2ccc([N+](=O)[O-])cc2)NC(=O)c2ccccc2)cc1	-5	-10	0	39	-14	nt	nt	nt	nt
CC1(c2ccc(OC(F)F)cc2)NC(=O)N(CC(=O)Nc2cccc(F)c2)C1=O (stereo unspecified)	0	-12	-3	-93*	1	19	95*	24	97*
CC(=O)Nc1ccc(NC(=O)Cc2ccc(-c3ccccc3)cc2)cc1	-14	1	1	20	-10	nt	nt	nt	nt
COc1cccc(/C=N/NC(=O)C[n+]2ccccc2)c1O	-36	-5	3	4	14	nt	nt	nt	nt
O=[N+]([O-])c1cccc(C2NCC(c3ccccc3Cl)c3c2[nH]c2ccccc32)c1 (stereo unspecified)	45	7	10	nt	-2	nt	nt	nt	nt
O=C(CN1C(=O)c2cccnc2Oc2ccc(Cl)cc21)N1CCOCC1	0	-17	0	0	-4	nt	nt	nt	nt
C/C(=N/NC(=O)C1CCN(S(=O)(=O)c2ccc(C)cc2)CC1)c1cccc([N+](=O)[O-])c1	11	-4	1	27	3	nt	nt	nt	nt
Cc1cc(C)c(S(=O)(=O)c2ccccc2)c(Cl)n1	-5	1	-1	35	-2	nt	nt	nt	nt
CCOc1ccc(NC(=O)CCNC(=O)Cn2ccc3ccccc3c2=O)cc1	3	3	0	7	4	nt	nt	nt	nt
S=C1NC(C23CC4CC(CC(C4)C2)C3)=CC(c2ccc3c(c2)OCO3)N1 (stereo unspecified)	70*	-16	-2	37	-1	nt	nt	nt	nt
CCOc1ccccc1C1C(C(=O)OC)=C(N)OC2=C1C(=O)CCC2 (stereo unspecified)	3	-11	-3	12	-1	nt	nt	nt	nt
C#CCn1ccc(O)c(Cc2ccccc2)c1=O	-9	-2	-2	15	7	nt	nt	nt	nt
CN(C)S(=O)(=O)c1ccc(C(=O)Oc2ccccc2)cc1	-13	-9	-3	-80*	6	11	91*	39	93*
COc1ccccc1C(=O)Nc1ccc(-c2nnn(CC(=O)NCc3ccco3)n2)cc1	-13	-9	16*	43	2	nt	nt	nt	nt
Cc1cnn(C(=O)Cn2nc(C(F)F)c(Br)c2C)c1	nt	nt	nt	nt	-1	nt	nt	nt	nt

Compound activity as filed in PubChem BioAssay.
